Experiments:
Hexokinase-4 = target: T1, Hexokinase-4 (Homo sapiens, UniProt P35557); assay: Activation of recombinant human pancreatic glucokinase using 10 mM glucose by spectrophotometry
T1 sequence (P35557 whole entry): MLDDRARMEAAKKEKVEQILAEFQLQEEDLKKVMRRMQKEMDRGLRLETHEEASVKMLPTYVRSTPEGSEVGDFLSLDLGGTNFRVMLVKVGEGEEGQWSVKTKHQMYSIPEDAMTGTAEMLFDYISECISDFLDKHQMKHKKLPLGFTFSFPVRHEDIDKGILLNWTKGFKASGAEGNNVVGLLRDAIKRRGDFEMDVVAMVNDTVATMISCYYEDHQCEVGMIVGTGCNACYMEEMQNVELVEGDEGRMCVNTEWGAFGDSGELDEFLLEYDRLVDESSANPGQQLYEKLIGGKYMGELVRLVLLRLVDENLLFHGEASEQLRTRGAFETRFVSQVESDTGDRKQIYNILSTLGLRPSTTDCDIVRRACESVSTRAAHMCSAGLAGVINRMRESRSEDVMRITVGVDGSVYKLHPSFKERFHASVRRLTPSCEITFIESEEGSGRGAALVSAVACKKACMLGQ
Method in brief: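 Purified recombinant human pancreatic glucokinase, compounds in DMSO. Buffer: 25 mM HEPES pH 7.4, 10 mM glucose, 25 mM KCl, 1 mM MgCl2, 1 mM DTT, 1 mM ATP, 1 mM NADP, 2.5 U/mL G6PDH. Activity was expressed against DMSO-only control (100%). EC50 came from 12 concentrations fitted to a variable-slope sigmoidal curve. Values are means of three duplicate runs.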

Hepatocyte = assay: Induction of 2-Deoxy-D-[3H]-glucose uptake in rat Hepatocytes using 5.5 mM glucose after 4 hrs by liquid scintillation counting; type: functional
Method in brief: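 Rat primary hepatocytes, isolated by collagenase liver perfusion, viability over 85%. Cells attached 36 h on collagen I in MEM with 10% FBS, then serum-starved 12 h. Incubated 4 h in serum-free MEM with 5.5 mM glucose and 2-deoxy-D-[3H]-glucose, with or without compound. Washed in ice-cold PBS, lysed in 0.1 N NaOH, scintillation counted, expressed as % increase over control.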

Mus musculus [1] = assay: Antidiabetic activity in glucose-treated C57BL/J6 db/db mouse assessed as reduction of glucose AUC at 50 mg/kg, po preincubated for 30 mins followed by glucose challenge measured after 30 to 180 mins by oral glucose tolerance test relative to control; type: functional; parameters: scale not given: the % may be the effect or the level left; settings: in the assay text read “C57BL/J6 mouse” for “C57BL/J6 db/db mouse”
Method in brief: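 Oral glucose tolerance test. Mice: eight-week-old male C57BL/6 or ten-week-old male C57BLKS/J db/db, fasted overnight with water. Compound or 0.5% methylcellulose vehicle given orally, then an oral 2 g/kg glucose challenge 30 min later. Tail-tip blood glucose was read just before and at 30, 60, 90, 120 and 180 min. AUC was calculated from the time–glucose curve; n = 6.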

Mus musculus [2] = assay: Antidiabetic activity in glucose-treated C57BL/J6 mouse assessed as reduction of glucose AUC at 300 mg/kg, po preincubated for 30 mins followed by glucose challenge measured after 30 to 180 mins by oral glucose tolerance test relative to control; parameters: scale not given: the % may be the effect or the level left
Mus musculus [3] = assay: Toxicity in fasting C57BL/J6 mouse assessed as glucose lowering effect at 30 mg/kg, po after 30 to 360 mins; type: organism-based; parameters: dose 30 mg/kg, route oral; settings: in vivo
Method in brief: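 Eight-week-old male C57BL/6 mice were fasted 6 h with free access to water, then dosed orally with compound or 0.5% methylcellulose vehicle, with no glucose challenge. Blood glucose was followed up to 360 min, n = 6 per group.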

| Compound | EC50 (Hexokinase-4) | fold change (FC) (Hepatocyte) | Activity (Mus musculus [1]) | Activity (Mus musculus [2]) | Activity (Mus musculus [3]) |
| --- | --- | --- | --- | --- | --- |
| Cc1cccnc1-c1cc(Oc2ccc(S(C)(=O)=O)cc2)cc(C(=O)Nc2ncc(F)s2)c1 | 0.238 µM | 1.75 | 22.6% |  |  |
| CCN(CC)Cc1csc(NC(=O)c2cc(Oc3ccc(S(C)(=O)=O)cc3)cc(-c3ncccc3C)c2)n1 | > 50 µM |  |  |  |  |
| Cc1cccnc1-c1cc(Oc2ccc(S(C)(=O)=O)cc2)cc(C(=O)Nc2nc(CN3CCN(C)CC3)cs2)c1 | 0.688 µM | 1.19 | 4.4% |  |  |
| COCCN(CCOC)Cc1csc(NC(=O)c2cc(Oc3ccc(S(C)(=O)=O)cc3)cc(-c3ncccc3C)c2)n1 | 2.43 µM | 2.02 | 20.2% |  |  |
| COCCN(C)Cc1csc(NC(=O)c2cc(Oc3ccc(S(C)(=O)=O)cc3)cc(-c3ncccc3C)c2)n1 | 7.46 µM | 1.46 |  |  |  |
| Cc1cccnc1-c1cc(Oc2ccc(S(C)(=O)=O)cc2)cc(C(=O)Nc2nc(CN3CCNCC3)cs2)c1 | > 50 µM |  |  |  |  |
| Cc1cccnc1-c1cc(Oc2ccc(S(C)(=O)=O)cc2)cc(C(=O)Nc2nc(CNC(C)C)cs2)c1 | 0.463 µM | 1.47 | 2.2% |  |  |
| CCCNCc1csc(NC(=O)c2cc(Oc3ccc(S(C)(=O)=O)cc3)cc(-c3ncccc3C)c2)n1 | > 50 µM |  |  |  |  |
| Cc1cccnc1-c1cc(Oc2ccc(S(C)(=O)=O)cc2)cc(C(=O)Nc2ccn(C)n2)c1 | 0.807 µM | 1.74 | 24.1% |  |  |
| CCOCn1ccc(NC(=O)c2cc(Oc3ccc(S(C)(=O)=O)cc3)cc(-c3ncccc3C)c2)n1 | > 50 µM |  |  |  |  |
| CCN(CC)CCn1ccc(NC(=O)c2cc(Oc3ccc(S(C)(=O)=O)cc3)cc(-c3ncccc3C)c2)n1 | > 50 µM |  |  |  |  |
| Cc1cccnc1-c1cc(Oc2ccc(S(C)(=O)=O)cc2)cc(C(=O)Nc2ccn(CCN3CCOCC3)n2)c1 | 0.441 µM | 1.86 | 17.8% |  |  |
| CN(C)C(=N)NC(=N)N [METFORMIN] |  |  |  | 29.9% |  |
| N[C@@H](CC(=O)N1CCn2c(nnc2C(F)(F)F)C1)Cc1cc(F)c(F)cc1F [SITAGLIPTIN] |  |  |  |  | Non-toxic |

Now from value to molecule, other results behind:

| EC50 (Hexokinase-4) | Compound | fold change (FC) (Hepatocyte) | Activity (Mus musculus [1]) | Activity (Mus musculus [2]) | Activity (Mus musculus [3]) |
| --- | --- | --- | --- | --- | --- |
| 0.095 µM | Cc1cccnc1-c1cc(Oc2ccc(S(C)(=O)=O)cc2)cc(C(=O)Nc2nccs2)c1 | 1.98 | 29.8% |  |  |
| 0.103 µM | Cc1cccnc1-c1cc(Oc2ccc(S(C)(=O)=O)cc2)cc(C(=O)Nc2nc(CC(=O)NC3CC3)cs2)c1 | 1.8 | -3.1% |  |  |
| 0.005 µM | CCNC(=O)Cc1csc(NC(=O)c2cc(Oc3ccc(S(C)(=O)=O)cc3)cc(-c3ncccc3C)c2)n1 | 2.54 | -0.3% |  |  |
| 0.212 µM | Cc1cccnc1-c1cc(Oc2ccc(S(C)(=O)=O)cc2)cc(C(=O)Nc2nc(CN3CCOCC3)cs2)c1 | 2.1 |  |  |  |
| 0.008 µM | COCC(C)NCc1csc(NC(=O)c2cc(Oc3ccc(S(C)(=O)=O)cc3)cc(-c3ncccc3C)c2)n1 (centres undefined) | 1.72 |  |  |  |
| 0.033 µM | COC(CNCc1csc(NC(=O)c2cc(Oc3ccc(S(C)(=O)=O)cc3)cc(-c3ncccc3C)c2)n1)OC | 1.92 |  |  |  |
| 0.106 µM | C#CCNCc1csc(NC(=O)c2cc(Oc3ccc(S(C)(=O)=O)cc3)cc(-c3ncccc3C)c2)n1 | 2.35 |  |  |  |

Reference: ChEMBL document CHEMBL3232870, “Discovery of 3-(4-methanesulfonylphenoxy)-N-[1-(2-methoxy-ethoxymethyl)-1H-pyrazol-3-yl]-5-(3-methylpyridin-2-yl)-benzamide as a novel glucokinase activator (GKA) for the treatment of type 2 diabetes mellitus” (Bioorg Med Chem, 2014)
